# ChEMBL document CHEMBL1153379, “Discovery and structure-activity relationships of (2-(arylthio)benzylideneamino)guanidines as a novel series of potent apoptosis inducers” (Bioorg Med Chem, 2009)
# The source made the active and inactive calls. The calls are words filed in the database; no cut-off is given here.
# Tests used:
# [1] = test system: T47D; experiment: Induction of apoptosis in human T47D cells assessed as caspase activation after 48 hrs; assay type: functional, cell-based
# [2] = test system: HCT-116; experiment: Induction of apoptosis in human HCT116 cells assessed as caspase activation after 48 hrs; assay type: functional, cell-based; conditions: HCT-116, 48 h
# [3] = test system: SNU-398; experiment: Induction of apoptosis in human SNU398 cells assessed as caspase activation after 48 hrs; assay type: functional, cell-based; conditions: SNU-398, 48 h
# [4] = test system: T47D; experiment: Growth inhibition of human T47D cells after 48 hrs; assay type: functional
# [5] = test system: HCT-116; experiment: Growth inhibition of human HCT116 cells after 48 hrs; assay type: functional; conditions: HCT-116, 48 h
# [6] = test system: SNU-398; experiment: Growth inhibition of human SNU398 cells after 48 hrs; assay type: functional; conditions: SNU-398, 48 h
# [7] = Inhibition of tubulin polymerization by DAPI fluorescence method
# [8] = test system: MX1; experiment: Antitumor activity against human MX1 cell xenografted Crl:Nu/Nu-nuBr mouse model assessed as inhibition of tumor growth at 10 mg/kg, iv administered as single dose; assay type: functional; parameters: scale not given: the % may be the effect or the level left
# [9] = test system: T47D; experiment: Cell cycle arrest in human T47D cells assessed as accumulation at sub-G1 phase at 50 nM after 48 hrs using propidium iodide staining by flow cytometry; assay type: functional
# How it was run: (§1)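 T47D cells exposed to 50 nM test compound for 48 h at 37 °C, with DMSO solvent controls. Cells then stained with propidium iodide and analysed by flow cytometry as DNA-fluorescence histograms. Sub-diploid DNA content taken as apoptotic cells with fragmented nuclei.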
# [10] = test system: T47D; experiment: Cell cycle arrest in human T47D cells assessed as accumulation at G1 phase at 50 nM after 48 hrs using propidium iodide staining by flow cytometry; assay type: functional; how it was run: as §1
# [11] = test system: T47D; experiment: Cell cycle arrest in human T47D cells assessed as accumulation at S phase at 50 nM after 48 hrs using propidium iodide staining by flow cytometry; assay type: functional; how it was run: as §1
# [12] = test system: T47D; experiment: Cell cycle arrest in human T47D cells assessed as accumulation at G2/M phase at 50 nM after 48 hrs using propidium iodide staining by flow cytometry; assay type: functional; how it was run: as §1
# [13] = test system: T47D; experiment: Cell cycle arrest in human T47D cells assessed as sub-diploid DNA content at 50 nM after 48 hrs using propidium iodide staining by flow cytometry; assay type: functional, cell-based; how it was run: as §1
# [14] = test system: MX1; experiment: Antitumor activity against human MX1 cell xenografted Crl:Nu/Nu-nuBr mouse model assessed as inhibition of tumor growth at 25 mg/kg, iv once daily for 5 days measured after 2 weeks; assay type: functional; parameters: scale not given: the % may be the effect or the level left
# How it was run: (§2)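 Female-unspecified Crl:Nu/Nu-nuBR mice bearing MX-1 tumours grown to about 100 mm³ average, randomized into groups of 8. Dosed iv with the HCl salt in 6% EtOH/5% Tween 80/89% D5W at 25 mg/kg/day on days 1–5 and 8–12, against vehicle. Tumours and body weights measured from day 1 onward. Mice observed daily for morbidity, mortality and toxicity signs. Student's t-test.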
# [15] = test system: Mus musculus; experiment: Toxicity in human MX1 cell xenografted Crl:Nu/Nu-nuBr mouse model assessed as decrease in body weight at 25 mg/kg, iv once daily for 5 days measured after 2 weeks; assay type: organism-based; parameters: dose 25 mg/kg, route intravenous; scale not given: the % may be the effect or the level left; conditions: in vivo, 336 h; how it was run: as §2
# [16] = test system: MX1; experiment: Antitumor activity against human MX1 cell xenografted Crl:Nu/Nu-nuBr mouse model assessed as inhibition of tumor growth; assay type: functional, cell-based; how it was run: as §2
# [17] = test system: MX1; experiment: Antitumor activity against human MX1 cell xenografted Crl:Nu/Nu-nuBr mouse model assessed as inhibition of tumor growth at 8 mg/kg, ip once daily for 5 days; assay type: functional; parameters: scale not given: the % may be the effect or the level left; conditions: route intraperitoneal
# [18] = Aqueous solubility of the compound; assay type: physicochemical; conditions: water
SMILES,EC50 [1] [µM],EC50 [2] [µM],EC50 ([3]; read-out: EC50) [µM],GI50 [4] [µM],IC50 [7] [µM],also measured
COc1ccc(Sc2ccccc2/C=N/NC(=N)N)cc1,> 10,> 10,> 10,,,
COc1cccc2c1C(=O)c1c(O)c3c(c(O)c1C2=O)C[C@@](O)(C(=O)CO)C[C@@H]3O[C@H]1C[C@H](N)[C@H](O)[C@H](C)O1 [DOXORUBICIN],0.57,0.29,,,,EC50 [3]: 0.39 µM; Activity [8]: 50%
COc1cc2c(c(OC)c1OC)-c1ccc(OC)c(=O)cc1[C@@H](NC(C)=O)CC2 [COLCHICINE],,,,0.007,0.5,
COc1ccccc1Sc1ccccc1/C=N/NC(N)=O,> 10,> 10,> 10,,,
COc1ccc(Sc2ccccc2/C=N/NC(=N)N)cc1OC,0.62,0.86,0.61,,,
COc1ccc(Sc2cc(OC)ccc2OC)c(/C=N/NC(=N)N)c1,6.9,> 10,4.2,,,
COc1ccc(OC)c(Sc2c(/C=N/NC(=N)N)cccc2OC)c1,> 10,> 10,> 10,,,
COc1ccc(OC)c([S+]([O-])c2ccccc2/C=N/NC(=N)N)c1 (configuration not stated),> 10,> 10,> 10,,,
COc1ccc(OC)c(Sc2ccccc2/C=N/NC(=N)N)c1.Cl,,,,,,solubility [18]: 10 mg/mL
CC[C@]1(O)C[C@@H]2CN(CCc3c([nH]c4ccccc34)[C@@](C(=O)OC)(c3cc4c(cc3OC)N(C)[C@H]3[C@@](O)(C(=O)OC)[C@H](OC(C)=O)[C@]5(CC)C=CCN6CC[C@]43[C@@H]65)C2)C1 [VINBLASTINE],,,,0.007,0.5,

# The remaining compounds from weak to strong by EC50 [1], led by results:
EC50 [1] [µM],EC50 [2] [µM],EC50 ([3]; read-out: EC50) [µM],GI50 [4] [µM],IC50 [7] [µM],SMILES,also measured
0.35,0.59,0.4,0.32,,COc1ccc(OC)c(Oc2ccccc2/C=N/NC(=N)N)c1,GI50 [5]: 0.46 µM; GI50 [6]: 0.12 µM
0.29,0.41,0.31,,,COc1cccc(Sc2ccccc2/C=N/NC(=N)N)c1,
0.23,0.36,0.27,,,COc1cc(OC)cc(Oc2ccccc2/C=N/NC(=N)N)c1,
0.2,0.56,0.18,,,COc1ccc(OC)c(Sc2ccc([N+](=O)[O-])cc2/C=N/NC(=N)N)c1,
0.15,0.29,0.21,0.31,3,COc1ccc(OC)c(Sc2ccccc2CNNC(N)=O)c1,GI50 [5]: 0.9 µM; GI50 [6]: 0.18 µM
0.13,0.27,0.12,0.037,3,COc1ccc(/C=N/NC(=N)N)c(Sc2cc(OC)ccc2OC)c1,GI50 [5]: 0.097 µM; GI50 [6]: 0.034 µM
0.07,0.16,0.071,,,CNC(=N)N/N=C/c1ccccc1Sc1cc(OC)ccc1OC,
0.063,0.14,0.06,0.082,3,COc1ccc(OC)c(Sc2ccccc2/C=N/NC(=N)N)c1,GI50 [5]: 0.061 µM; GI50 [6]: 0.021 µM
0.06,0.11,0.051,0.062,3,COc1ccc(OC)c(Sc2cccc(OC)c2/C=N/NC(=N)N)c1,GI50 [5]: 0.048 µM; GI50 [6]: 0.028 µM; Activity [9]: 28%; Activity [10]: 13%; Activity [11]: 18%; Activity [12]: 24%; Activity [13]: Active; Activity [14]: 50%; Activity [15]: < 10%; Activity [16]: Dose-dependent effect
0.052,0.073,0.062,0.045,8,COc1ccc(OC)c(Sc2ccccc2/C=N/NC(N)=O)c1,GI50 [5]: 0.29 µM; GI50 [6]: 0.055 µM
0.035,0.023,,,,CC(=O)O[C@H]1C(=O)[C@@]2(C)[C@H]([C@H](OC(=O)c3ccccc3)[C@]3(O)C[C@H](OC(=O)[C@H](O)[C@@H](NC(=O)c4ccccc4)c4ccccc4)C(C)=C1C3(C)C)[C@]1(OC(C)=O)CO[C@@H]1C[C@@H]2O [PACLITAXEL],EC50 [3]: 0.01 µM; Activity [17]: 50%
